Values joined by “and” are separate entries in the source; they are usually repeats but may differ in a detail not shown here. Equal entries are not always repeated.
Legend:
Rattus norvegicus [1] = assay: Hypotensive activity when administered iv in pentobarbital-anesthetized, spontaneously hypertensive rats, at a dose 10 ug/Kg; assay type: functional
How it was run: (§1)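 Spontaneously hypertensive rats under pentobarbital anesthesia, arterial BP recorded. Dosing iv, ip or intragastric at 1–1000 μg/kg. Value is maximum % change in BP, taken immediately after iv or within 30 min after ip/ig dosing. Mean ± SE of four rats.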

Rattus norvegicus [2] = assay: Hypotensive activity when administered iv in pentobarbital-anesthetized, spontaneously hypertensive rats, at a dose 0.1 ug/kg; assay type: functional
Rattus norvegicus [3] = assay: Hypotensive activity when administered iv in pentobarbital-anesthetized, spontaneously hypertensive rats, at a dose 1000 ug/Kg; assay type: functional; how it was run: as §1
Rattus norvegicus [4] = assay: Hypotensive activity when administered iv in pentobarbital-anesthetized, spontaneously hypertensive rats, at a dose 1 ug/Kg; assay type: functional; how it was run: as §1
Rattus norvegicus [5] = assay: Hypotensive activity when administered iv in pentobarbital-anesthetized, spontaneously hypertensive rats, at a dose 100 ug/Kg; assay type: functional; how it was run: as §1
Rattus norvegicus [6] = assay: Effect on turning behavior in male rats with unilateral 6-OH-Dopamine-induced lesions of the nigrostriatal tract at 100 ug/kg i.p.; assay type: functional
How it was run: (§2)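 Rats carrying unilateral 6-hydroxydopamine lesions of the nigrostriatal tract, six per group, dosed ip. Contralateral turning recorded as: % of rats making at least one turn/min for 15 min; average turns in the first 15 min after turning began; turns in the first hour; and duration of turning in hours.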

Rattus norvegicus [7] = assay: Effect on Turning behavior in male rats with unilateral 6-hydroxydopamine-induced lesions of the nigrostriatal tract at 500 ug/kg ip; assay type: functional; how it was run: as §2
Rattus norvegicus [8] = species on record: Rattus norvegicus; assay: Effect of lordotic behavior of rats preinjection lordosis-to-mount ratio; assay type: functional
How it was run: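 Chronically ovariectomized Long-Evans hooded rats primed with 100 μg estrone sc in sesame oil 48 h before testing. Lordosis-to-mount ratio scored over 15 mounts by a sexually active male before injection. Drug given sc at 25 μg/kg in 1 mM ascorbic acid/1 mM acetic acid; retested 90 min later. N = 20; X ± SE.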

Rattus norvegicus [9] = assay: Effect (% reduction) on serum levels in reserpinized male rats at a dose, 0.3 umol/kg; assay type: functional
How it was run: (§3)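 Prolactin assay in reserpinized male rats, run by standard methods. Doses given orally; value is % reduction of serum prolactin versus control. Significance set at p < 0.05.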

Rattus norvegicus [10] = assay: Effect (% reduction) on serum levels in reserpinized male rats at a dose,0.017 umol/kg; assay type: functional; how it was run: as §3
Rattus norvegicus [11] = assay: Effect (% reduction) on serum levels in reserpinized male rats at a dose, 0.03 umol/kg; assay type: functional; how it was run: as §3
Rattus norvegicus [12] = assay: Effect (% reduction) on serum levels in reserpinized male rats at a dose, 0.17 umol/kg; assay type: functional; how it was run: as §3
Rattus norvegicus [13] = assay: Hypotensive activity when administered ip in pentobarbital-anesthetized, spontaneously hypertensive rats, at a dose 100 ug/kg; assay type: functional; how it was run: as §1
Felis catus [14] = assay: Effect of iv injection on arterial blood pressure in the anesthetized, normotensive cat at a dose 100 ug/kg; assay type: functional
Rattus norvegicus [15] = assay: Hypotensive activity when administered iv in pentobarbital-anesthetized, spontaneously hypertensive rats, at a dose 100 ug/kg; assay type: functional; how it was run: as §1
Rattus norvegicus [16] = assay: Hypotensive activity when administered ig in pentobarbital-anesthetized, spontaneously hypertensive rats, at a dose 1000 ug/kg; assay type: functional; how it was run: as §1
Rattus norvegicus [17] = assay: Hypotensive activity when administered ip in pentobarbital-anesthetized, spontaneously hypertensive rats, at a dose 1000 ug/kg; assay type: functional; how it was run: as §1
Rattus norvegicus [18] = assay: Hypotensive activity when administered ip in pentobarbital-anesthetized, spontaneously hypertensive rats, at a dose 10 ug/kg; assay type: functional; how it was run: as §1
Rattus norvegicus [19] = assay: Effect of iv injection on arterial blood pressure in the anesthetized, spontaneously hypertensive rat at a dose 1000 ug/kg
Canis familiaris [20] = assay: Effect of iv injection on arterial blood pressure in the anesthetized, normotensive dog at a dose 10 ug/kg; assay type: functional, Canis lupus familiaris
Canis familiaris [21] = assay: Effect of iv injection on arterial blood pressure in the anesthetized, normotensive dog at a dose 100 ug/kg; assay type: functional, Canis lupus familiaris
Rattus norvegicus [22] = assay: Hypotensive activity when administered iv in pentobarbital-anesthetized, spontaneously hypertensive rats, at a dose 1 ug/kg; assay type: functional; how it was run: as §1
Rattus norvegicus [23] = assay: Effect of iv injection on arterial blood pressure in the anesthetized, spontaneously hypertensive rat at a dose 10 ug/kg
Rattus norvegicus [24] = assay: Hypotensive activity when administered iv in pentobarbital-anesthetized, spontaneously hypertensive rats, at a dose 1000 ug/kg; assay type: functional; how it was run: as §1
Rattus norvegicus [25] = assay: Hypotensive activity when administered iv in pentobarbital-anesthetized, spontaneously hypertensive rats, at a dose 10 ug/kg; assay type: functional; how it was run: as §1
Felis catus [26] = assay: Effect of iv injection on arterial blood pressure in the anesthetized, normotensive cat at a dose 10 ug/kg; assay type: functional
Rattus norvegicus [27] = assay: Hypotensive activity when administered ig in pentobarbital-anesthetized, spontaneously hypertensive rats, at a dose 100 ug/kg; assay type: functional; how it was run: as §1
Canis familiaris [28] = assay: Effect of iv injection on arterial blood pressure in the anesthetized, normotensive dog at a dose 1 ug/kg; assay type: functional, Canis lupus familiaris
Rattus norvegicus [29] = assay: Effect of iv injection on arterial blood pressure in the anesthetized, spontaneously hypertensive rat at a dose 1 ug/kg
Rattus norvegicus [30] = assay: Effect of iv injection on arterial blood pressure in the anesthetized, spontaneously hypertensive rat at a dose 100 ug/kg
Canis familiaris [31] = assay: Effect of iv injection on arterial blood pressure in the anesthetized, normotensive dog at a dose 1000 ug/kg; assay type: functional, Canis lupus familiaris
Rattus norvegicus [32] = assay: Hypotensive activity when administered ig in pentobarbital-anesthetized, spontaneously hypertensive rats, at a dose 10 ug/kg; assay type: functional; how it was run: as §1

## CCCN1CCC[C@@H]2Cc3n[nH]cc3CC21 (single isomer, unassigned; (+))
Rattus norvegicus [1]
  BP change: -5%
Rattus norvegicus [2]
  BP change: -8.5%
Rattus norvegicus [3]
  BP change: -6.4%
Rattus norvegicus [4]
  BP change: -5.1%
Rattus norvegicus [5]
  BP change: -4.6%
Rattus norvegicus [6]
  Activity: 0% and 0
Rattus norvegicus [7]
  Activity: 0%
Rattus norvegicus [8]
  L/M ratio: 0.12

## CCCN1CCC[C@@H]2Cc3n[nH]cc3CC21 (single isomer, unassigned; (-))
Rattus norvegicus [1]
  BP change: -25.2%
Rattus norvegicus [9]
  Reduction: 88%
Rattus norvegicus [2]
  BP change: -7.7%
Rattus norvegicus [4]
  BP change: -14.3%
Rattus norvegicus [10]
  Reduction: 26%
Rattus norvegicus [11]
  Reduction: 38%
Rattus norvegicus [5]
  BP change: -38.6%
Rattus norvegicus [12]
  Reduction: 73%
Rattus norvegicus [7]
  Activity: 100%

## CCCN1CCC[C@@H]2Cc3n[nH]cc3CC21 (mixture of isomers)
Rattus norvegicus [13]
  BP change: -40.5%
Felis catus [14]
  BP change: -45%
Rattus norvegicus [9]
  Reduction: 76%
Rattus norvegicus [15]
  BP change: -32%
Rattus norvegicus [16]
  BP change: -50.7%
Rattus norvegicus [10]
  Reduction: 19%
Rattus norvegicus [17]
  BP change: -45.7%
Rattus norvegicus [18]
  BP change: -6.1%
Rattus norvegicus [11]
  Reduction: 20%
Rattus norvegicus [19]
  BP change: -52%
Canis familiaris [20]
  BP change: -34%
Canis familiaris [21]
  BP change: -45%
Rattus norvegicus [22]
  BP change: -12.7%
Rattus norvegicus [23]
  BP change: -22%
Rattus norvegicus [24]
  BP change: -52.2%
Rattus norvegicus [25]
  BP change: -22.4%
Felis catus [26]
  BP change: -23%
Rattus norvegicus [12]
  Reduction: 65%
Rattus norvegicus [27]
  BP change: -27.6%
Canis familiaris [28]
  BP change: -15%
Rattus norvegicus [29]
  BP change: -13%
Rattus norvegicus [30]
  BP change: -32%
Canis familiaris [31]
  BP change: -46%
Rattus norvegicus [32]
  BP change: -5.4%

## CN1CCc2cccc3c2[C@H]1Cc1ccc(O)c(O)c1-3 [APOMORPHINE]
Rattus norvegicus [7]
  Activity: 100%
